# Measured values reported in ChEMBL document CHEMBL2321805, “N-methyldihydroquinazolinone derivatives of Retro-2 with enhanced efficacy against Shiga toxin” (J Med Chem, 2013).
# Activity calls are given as the source filed them. The rule behind the calls is not given here.
# Tests used:
# [1] = test system: HeLa; test: Inhibition of shiga toxin retrograde transport in human HeLa cells after 20 mins by sulfation assay relative to control; type: functional
# [2] = test system: HeLa; test: Cytoprotective activity against shiga toxin-induced cytotoxicity in human HeLa cells at 30 uM incubated for 4 hrs prior to shiga toxin addition measured after 20 hrs by liquid scintillation counting analysis relative to Retro-2; type: functional
# [3] = test system: HeLa; test: Cytoprotective activity against shiga toxin-induced cytotoxicity in human HeLa cells at 30 uM incubated for 4 hrs prior to shiga toxin addition measured after 20 hrs by liquid scintillation counting analysis; type: functional, cell-based
# [4] = test system: HeLa; test: Inhibition of shiga toxin retrograde transport in human HeLa cells assessed as relocalization of syntaxin 5 at 20 uM after 30 mins by immunofluorescence staining; type: functional, cell-based
# Summary of the method: (§1)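 HeLa cells were treated for 30 min with 20 μM compound or DMSO carrier, then fixed. They were immunolabeled for syntaxin 5 and the Golgi marker giantin and imaged by confocal microscopy with a 60× oil objective (NA 1.4). Maximum projections of 6–8 Z slices at 250 nm spacing are shown.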
# [5] = test system: HeLa; test: Inhibition of shiga toxin retrograde transport in human HeLa cells assessed as change in golgi apparatus morphology at 20 uM after 30 mins by immunofluorescence staining; type: functional, cell-based; summary of the method: as §1
SMILES,inhibition (INH) [1] [%],Activity [2] [%],EC50 [3] [µM],inhibition [4],inhibition [5]
Cc1ccc(C2N(C)c3ccccc3C(=O)N2c2ccccc2)s1 (racemic),38.7,275,10.2,–,–
CCc1ccc(C2N(C)c3ccccc3C(=O)N2c2ccccc2)s1 (racemic),0,323,4.2,–,–
Cc1ccc(C2Nc3ccccc3C(=O)N2c2ccccc2)s1 (racemic),36.9,100,27.3,Active,–
O=C1c2ccccc2NC(c2ccc(-c3ccccc3)s2)N1c1ccccc1 (racemic),–,287,3.7,–,–
Cc1nc(-c2ccc(C3Nc4ccccc4C(=O)N3c3ccccc3)s2)cs1 (racemic),0,271,1.4,–,–
CN1c2ccccc2C(=O)N(c2ccccc2)C1c1ccc(Br)s1 (racemic),–,118,3.4,–,–
CN1c2ccccc2C(=O)N(c2ccccc2)C1c1ccc(-c2ccccc2)s1 (racemic),–,309,2.1,–,–
CN1c2ccccc2C(=O)N(c2ccccc2)C1c1ccc(-c2ccco2)s1 (racemic),–,140.4,1.5,–,–
Cc1nc(-c2ccc(C3N(C)c4ccccc4C(=O)N3c3ccccc3)s2)cs1 (racemic),0,301,0.3,Active,Active
CCc1ccc(C2Nc3ccccc3C(=O)N2c2ccccc2)s1 (racemic),13.5,166,8.7,–,–
